Bioassay records deposited in PubChem BioAssay by several laboratories.
GAA850 FXN act: activators of GAA850 frataxin (FXN) promoter; HEK293 lucGAA850 FXN promoter luciferase reporter, 24 h; percent of 10 µM SAHA response; activation, % at 6 µM; hit rate 0.56% among 360,000; AID 540364;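 active = activation above the average of all compounds screened plus 3 SD, cutoff fixed separately per campaign, cut at about 7.5% in these data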;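 also: 0% = DMSO wells and 100% = 10 µM SAHA wells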
GSIS activator: primary screen for activators of insulin secretion dependent on glucose, INS-1E cells, GLuc reporter luminescence; INS-1E GLuc reporter insulin secretion, 2-3 h; activation, % at 16.6 µM; hit rate 0.61% among 370,000;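 active = lowest replicate activation of at least 40%, so every replicate reaches that level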;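 also: 0% = median of neutral control wells and 100% = median of IBMX positive control wells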
XiGFP reactiv: X-chromosome reactivation activator. XiGFP mouse fibroblasts, % GFP-positive cells imaging, 3 d; cells co-treated with 5-aza-dC sensitizer; scaled so ellipticine positive control = 100%. activation, % at 7.58 µM. hit rate 0.055% among 360,000;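 active = mean normalized replicate activation at least 10% and every replicate at or above 10%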;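 also: 0% = median of on-plate neutral control wells and 100% = ellipticine 6 µM median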
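assay system = SV40-immortalized XiGFP fibroblast cells, line 68-5-11 | buffer or medium = DMEM plus 5-aza-dC sensitizer | doses = single-point pinned compound dosing | times = 3-day compound exposure, then 15 min fixation at room temperature | benchmarks = positive control ellipticine, 6 µM final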
CaV13 ICDI inh: Disruptors of the CACNA1D IQ motif to Ca2+-dependent inactivation inhibitor domain association, primary screening, Förster resonance energy transfer in intact living …. HEK cells, CFP/YFP FRET ICDI-IQ, plate reader, 10 min; percent FRET-ratio fall versus neutral wells. inhibition, % at 12.3 µM. hit rate 0.098% among 340,000;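 active = mean replicate inhibition of at least 30% and at least 1% of replicates passing that level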;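 also: 0% = median of the neutral control wells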
GAA30 counter: counter-screen for GAA850 frataxin promoter activators: GAA30 promoter activation. HEK293 lucGAA30 FXN promoter luciferase, 24 h; DMSO = 0%, 5 µM ipriflavone = 100%. hit rate 66% among 1,900. AID 588350. activation, % at 6 µM. shares compounds with GAA850 FXN act;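 active = mean activation above the mean of solvent-only control wells plus 3 SD, cut at about 22% in these data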;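 also: counterscreen of GAA850 promoter hits where activity marks nonselective or luminescence artifacts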
FXN GAA850 conf: confirmation of GAA850 frataxin (FXN) promoter activators; shares compounds with GAA850 FXN act; HEK293 lucGAA850 FXN promoter luciferase reporter, 24 h; 100% = activation by SAHA; activation, % at 6 µM; hit rate 86% among 1,900; AID 588351;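 active = mean activation above a set limit taken from the primary screen, cut at about 8% in these data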;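 also: 0% = DMSO wells and 100% = 10 µM SAHA wells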
* hit, by the source's call; nt = not tested or not shown. Compounds with a hit are over-represented: about 1% of the library has one in this group of screens.

SMILES	GAA850 FXN act	GSIS activator	XiGFP reactiv	CaV13 ICDI inh	GAA30 counter	FXN GAA850 conf
O=[N+]([O-])c1ccc(Sc2cccc3cccnc23)cc1	9.3*	7	nt	-8	83*	30*
Cn1c(=NC(=O)c2ccc(S(=O)(=O)N3CCCc4ccccc43)cc2)sc2cc(S(C)(=O)=O)ccc21	1	-9	0	-4	nt	nt
O=C(N[C@@H]1C=C[C@@H](CC(=O)N2CCc3ccccc3C2)O[C@H]1CO)C1CCOCC1	nt	0	0	nt	nt	nt
CCCNC(=O)c1ccccc1NC(=O)c1ccccc1N(C)S(=O)(=O)c1ccccc1	14*	7	0	-2	8	19*
C/C=C/Cn1c(SCc2ccc(Cl)cc2)nc2c1c(=O)[nH]c(=O)n2C	11*	nt	nt	-1	17	17*
CCC(=O)N(C)C[C@H]1Oc2cc(C#CCN(C)C)ccc2S(=O)(=O)N([C@@H](C)CO)C[C@@H]1C	nt	23	0	nt	nt	nt
CCCC#Cc1ccc([C@@H]2[C@H]3CN(S(=O)(=O)Cc4ccccc4)CC(=O)N3[C@H]2CO)cc1	nt	-5	0	nt	nt	nt
C/C(=N/NC(=O)c1ccc(Br)o1)C(C)C	9.1*	0	0	-5	16	7
O=C(NC12CC3CC(CC(C3)C1)C2)OCCNC1CCCCC1	15*	10	0	-3	23*	10*
COc1cccc(Nc2nc(C(N)CCc3ccccc3)cs2)n1 (configuration not stated)	8.3*	-5	0	-6	-4	7.7*
CCN1CCN(c2cc3c(nn2)Oc2ccccc2N3C)CC1	8.4*	6	0	-6	140*	42*
Cc1ccccc1OCCC(=O)N(Cc1ccccc1)c1c(N)n(Cc2ccccc2)c(=O)[nH]c1=O	-9	9	1	nt	nt	nt
COc1cc(C(=O)O/N=C2\C=CC(=O)C(C)=C2)cc(OC)c1OC	9.2*	nt	nt	-5	35*	19*
Cc1nc2ccc(-c3nc4ccccc4[nH]3)cc2[nH]1	7.8*	nt	0	-3	129*	38*
Cc1cc(N2CCN(C)CC2)nc2ccc(NC(=S)NCCCN3CCc4ccccc4C3)cc12	-1	12	3	-18	nt	nt
CCNc1ccc(N=Nc2c(C)n(C)n(-c3ccccc3)c2=O)cc1	8.4*	3	0	10	29*	13*
CC(C)CCOP(=O)(c1ccc(N(C)C)cc1)C(O)c1c(Cl)cccc1Cl (configuration not stated)	20*	-3	0	-2	26*	14*
Cn1c(=O)[nH]c(=O)c2c1nc(CN1CCN(c3cccc(Cl)c3)CC1)n2CCc1ccccc1	1	-28	nt	-8	nt	nt
COc1ccc(C(=O)C(C)N(C(=O)c2ccc(Cl)cc2Cl)N2C(=O)C3C4C=CC(C4)C3C2=O)cc1 (configuration not stated)	7.8*	nt	nt	-8	25*	14*
O=[N+]([O-])c1ccc(COc2cccc3cccnc23)cc1	4	-6	0	-5	nt	nt
O=C(NNC(=S)Nc1ccccc1)c1cccs1	8.3*	17	nt	-8	74*	29*
COc1ccc(NC(=O)N(C)C[C@@H]2Oc3ccc(NC(=O)CCN4CCOCC4)cc3CC(=O)N([C@H](C)CO)C[C@@H]2C)cc1	nt	6	0	nt	nt	nt
O=C(Nc1ccc(F)cc1)Nc1ccc(N2CCOCC2)c2nonc12	8.2*	1	0	-5	103*	32*
Fc1cccc(/C=N/Nc2cc(N3CCOCC3)ncn2)c1	9.3*	-15	0	0	127*	99*
O=C(Cn1nc(-c2ccc(N3CCOCC3)c([N+](=O)[O-])c2)c2ccccc2c1=O)N1CCCCC1	8.3*	nt	nt	-5	38*	14*
SMILES	GAA850 FXN act	GSIS activator	XiGFP reactiv	CaV13 ICDI inh	GAA30 counter	FXN GAA850 conf
O=C(C1CC1)N1C[C@H]2[C@@H](c3ccccc31)[C@H](CO)N2S(=O)(=O)c1ccccc1	nt	-2	0	nt	nt	nt
COC(=O)Nc1ccc(OCc2ccccc2)cc1	10.0*	8	nt	-7	89*	32*
O=[N+]([O-])c1cc(Cl)ccc1Sc1cccc2cccnc12	2	-8	nt	-8	nt	nt
Clc1ccc(OCCn2cnc3ccccc32)cc1	3	nt	nt	nt	nt	nt
C[C@H](CO)N1C[C@H](C)[C@H](CN(C)C(=O)Nc2ccc3c(c2)OCO3)OCCCC[C@H](C)Oc2ccc(NS(=O)(=O)c3ccc(Cl)cc3)cc2C1=O	nt	-7	0	nt	nt	nt
COc1ccc(CN2C[C@H](O)COC[C@H]3O[C@H](CC(=O)NCc4ccccc4Cl)CC[C@@H]32)cc1	nt	-5	0	nt	nt	nt
c1ccc2c(-c3nc(-c4ccncc4)no3)cccc2c1	10*	-5	nt	-4	101*	32*
CC(=C/c1ccccc1)/C=N/NC(=O)c1ccc2nc[nH]c2c1	4	-6	0	-4	nt	nt
c1ccc(-c2noc(-c3cccc4ccccc34)n2)cc1	3	nt	nt	nt	nt	nt
Clc1ccc(Cn2cnc3ccccc32)cc1	2	-7	0	-6	nt	nt
COc1ccc2c3c(n(C)c2c1)[C@H](CO)NCC31CCN(C(C)=O)CC1	nt	-4	0	nt	nt	nt
COc1ccc(C(C)NC(=O)C2C(=O)NC3(C)CC2c2ccccc2O3)cc1 (configuration not stated)	2	nt	nt	nt	nt	nt
COc1ccc(-c2[nH]c3ccccc3c2SCCNC(=O)c2ccccc2)cc1	22*	13	0	2	2	5
CC(C)NC(=O)N(C)C[C@H]1Oc2cc(C#CCN(C)C)ccc2S(=O)(=O)N([C@@H](C)CO)C[C@H]1C	nt	11	-1	nt	nt	nt
Cc1ccc(N2C(=O)CS(=O)C(c3ccccc3)C2=O)cc1C (configuration not stated)	8.2*	-2	0	-6	58*	16*
c1ccc2c(c1)C1=NCCN1c1ccccc1-2	33*	6	0	-9	6	150*
C/C(=N/NC(=O)c1ccc(Br)s1)c1cccnc1	4	-1	0	nt	nt	nt
